Common to all, as to type: functional
One assay has as its system OVCAR-4. Nature of the assay: Growth inhibition of human OVCAR-4 cells assessed as cell growth at 1 uM incubated for 48 hrs by sulforhodamine B assay relative to control. Conditions: read-out: Activity.
Another assay has as its system HCC 2998. In words: Growth inhibition of human HCC 2998 cells assessed as cell growth at 1 uM incubated for 48 hrs by sulforhodamine B assay relative to control. Conditions: read-out: Activity. The essentials:
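NCI Developmental Therapeutics Program NCI60 panel. Compounds that were active in the 10 µM one-dose screen went on to dose–response testing. Growth at each concentration is expressed relative to untreated control (100%). GI50 (concentration giving 50% of maximal inhibition of proliferation) and TGI (concentration giving total growth inhibition) were derived from the curves.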

In a further assay the test system is SK-MEL-5. Nature of the assay: Growth inhibition of human SK-MEL-5 cells incubated for 48 hrs by sulforhodamine B assay. The method in brief: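 NCI DTP 60-line human tumour panel. Dose-response curves were run only for ligands active in the initial 10 µM screen. GI50 (concentration giving 50% of maximal inhibition of proliferation) and TGI (concentration giving total growth inhibition) were derived from these curves.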

The subject of assay [1] is EKVX. In words: Growth inhibition of human EKVX cells assessed as cell growth at 10 uM incubated for 48 hrs by sulforhodamine B assay relative to control. Conditions: read-out: Activity.
Assay [2] has as its system EKVX. In words: Growth inhibition of human EKVX cells assessed as cell growth at 100 uM incubated for 48 hrs by sulforhodamine B assay relative to control. To be noted: read-out: Activity.
Assay [3] deals with HL-60(TB). In words: Growth inhibition of human HL-60(TB) cells assessed as cell growth at 0.01 uM incubated for 48 hrs by sulforhodamine B assay relative to control. To be noted: read-out: Activity. The method in brief:
(§1)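 Screened by the NCI Developmental Therapeutics Program on its panel of 60 human tumour cell lines. Compounds were first tested at a single 10 µM dose, and compounds active there went to dose-response curves. Growth is expressed relative to untreated control (100%). GI50 (50% of maximal proliferation inhibition) and TGI (total growth inhibition) were derived from the dose-response data.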

Assay [4] relates to HL-60(TB). In words: Growth inhibition of human HL-60(TB) cells assessed as cell growth at 1 uM incubated for 48 hrs by sulforhodamine B assay relative to control. To be noted: read-out: Activity. The essentials: as §1
For assay [5], the system named is HL-60(TB). Nature of the assay: Growth inhibition of human HL-60(TB) cells assessed as cell growth at 0.1 uM incubated for 48 hrs by sulforhodamine B assay relative to control. Conditions: read-out: Activity. The method in brief: as §1
In assay [6] the test system is EKVX. In words: Growth inhibition of human EKVX cells assessed as cell growth at 0.01 uM incubated for 48 hrs by sulforhodamine B assay relative to control. Conditions: read-out: Activity.
Assay [7] has as its system EKVX. Nature of the assay: Growth inhibition of human EKVX cells assessed as cell growth at 0.1 uM incubated for 48 hrs by sulforhodamine B assay relative to control. To be noted: read-out: Activity.
In assay [8] the test system is HL-60(TB). Nature of the assay: Growth inhibition of human HL-60(TB) cells assessed as cell growth at 100 uM incubated for 48 hrs by sulforhodamine B assay relative to control. Conditions: read-out: Activity. The method in brief:
as §1

In assay [9] the test system is HL-60(TB). In words: Growth inhibition of human HL-60(TB) cells incubated for 48 hrs by sulforhodamine B assay. The method in brief: as §1
For assay [10], the system named is EKVX. In words: Growth inhibition of human EKVX cells incubated for 48 hrs by sulforhodamine B assay.
The test system of assay [11] is EKVX. In words: Growth inhibition of human EKVX cells assessed as cell growth at 1 uM incubated for 48 hrs by sulforhodamine B assay relative to control. Conditions: read-out: Activity.

The source of these data is ChEMBL document CHEMBL4715736, “Identification of anticancer agents based on the thieno[2,3-b]pyridine and 1H-pyrazole molecular scaffolds” (2016).

A value given as a limit tells only on which side of the number the result lay.

Regarding `Nc1c(C(=O)Nc2ccccc2)sc2nc3c(cc12)CN(Cc1ccccc1)CC3`, the growth at 1 µM in the assay with OVCAR-4 stood at 66%. In addition, the growth at 1 µM with HCC 2998 worked out at 105%. In the assay on SK-MEL-5, this compound had a GI50 of 9.58 µM, an LC50 of over 100 µM and a total growth inhibition concentration (TGI) of over 100 µM.
As to `COc1ccc(S(=O)(=O)n2ccc(-c3ccc4c(c3)CCC(C)(C)O4)n2)cc1`, the growth at 10 µM in the assay with EKVX [1] turned out to be 51.6%.
In the case of `Cc1cc(C)c(NC(=O)c2sc3nc4c(cc3c2N)CN(Cc2ccccc2)CC4)c(C)c1`, the growth at 1 µM with OVCAR-4 was 77%. Moreover, the growth at 1 µM in the assay on HCC 2998 was found to be 103%. In the assay on SK-MEL-5, this compound showed a GI50 of 1.47 µM, an LC50 of over 100 µM and a TGI of 11.5 µM.
As for `CN1CCc2nc3sc(C(N)=O)c(N)c3c(-c3cccs3)c2C1`, the growth at 100 µM is 5% in the assay on EKVX [2] and -19% with HL-60(TB) [8]. The growth at 0.01 µM is 110% in the assay on HL-60(TB) [3] and 100% in the assay with EKVX [6]. The growth at 1 µM stood at 95% in the assay with HL-60(TB) [4], 108% in the assay on OVCAR-4, 94% in the assay with HCC 2998 and 91% in the assay with EKVX [11]. The growth at 0.1 µM in the assay with HL-60(TB) [5] is 104%; in the assay with EKVX [7] it was 92%. The growth at 10 µM in the assay on EKVX [1] worked out at 17%. Moreover, the figures for the 50% growth inhibitory concentration (GI50) in the assay on HL-60(TB) [9], in the assay on EKVX [10] and in the assay with SK-MEL-5 were 2.5 µM, 3.54 µM and 1.43 µM, respectively. The LC50 with HL-60(TB) [9] and in the assay on SK-MEL-5 was over 100 µM each time. In addition, the TGI with HL-60(TB) [9] is 6.97 µM; with EKVX [10], over 100 µM; in the assay with SK-MEL-5 it was 5.24 µM. Moreover, in the assay with EKVX [10] (read-out: LC50 (the source's name)), the CC50 is over 100 µM.
As for `COc1cccc(NC(=O)c2sc3nc4c(cc3c2N)CN(Cc2ccccc2)CC4)c1`, in the assay on OVCAR-4, the growth at 1 µM came to 78%. The growth at 1 µM in the assay with HCC 2998 stood at 86%. In the assay on SK-MEL-5, this compound gave a 50% growth inhibitory concentration (GI50) of 2.15 µM, a median lethal concentration (LC50) of over 100 µM and a TGI of 31.9 µM.
For the compound `CCc1ccccc1NC(=O)c1sc2nc3c(cc2c1N)C(=O)CCC3`, the growth at 0.01 µM in the assay on HL-60(TB) [3] turned out to be 101%. Further, the results for the growth at 1 µM in the assay on HL-60(TB) [4], in the assay on OVCAR-4 and in the assay on HCC 2998 were 6%, 45% and 56%, respectively. The growth at 0.1 µM with HL-60(TB) [5] stood at 87%. Moreover, the growth at 100 µM in the assay on HL-60(TB) [8] was -5%. For the same compound, the results for the GI50 with HL-60(TB) [9] and with SK-MEL-5 were 0.304 µM and 0.282 µM, respectively. Further, the LC50 with HL-60(TB) [9] and in the assay on SK-MEL-5 was over 100 µM throughout. Moreover, the TGI with HL-60(TB) [9] was 42 µM; with SK-MEL-5, over 100 µM.
As to `Cc1ccc(NC(=O)c2sc3nc4c(cc3c2N)C(=O)CCC4)cc1C`, the growth at 0.01 µM in the assay with HL-60(TB) [3] came to 99%. Besides, the growth at 1 µM in the assay on HL-60(TB) [4] stood at 6%; with OVCAR-4, 42%; in the assay on HCC 2998 it was 57%. Also, the growth at 0.1 µM with HL-60(TB) [5] is 105%. In addition, the growth at 100 µM in the assay with HL-60(TB) [8] is -33%. For the same compound, the GI50 with HL-60(TB) [9] came to 0.36 µM; in the assay with SK-MEL-5 it was 0.376 µM. Moreover, the LC50 was over 100 µM in the assay with HL-60(TB) [9] and at least 100 µM in the assay with SK-MEL-5. For the same compound, the results for the TGI with HL-60(TB) [9] and in the assay on SK-MEL-5 were 1.72 µM and 16.4 µM, respectively.
Turning to `Cc1cccc(NC(=O)c2sc3nc4c(cc3c2N)C(=O)CCC4)c1`, in the assay with OVCAR-4, the growth at 1 µM was found to be 44%. For the same compound, in the assay with HCC 2998, the growth at 1 µM was 28%. In the assay on SK-MEL-5, this compound returned a GI50 of 0.169 µM, an LC50 of over 100 µM and a TGI of at least 100 µM.
Regarding `CCc1cccc(C)c1NC(=O)c1sc2nc3c(cc2c1N)C(=O)CCC3`, the growth at 0.01 µM with HL-60(TB) [3] was 96%. Further, the growth at 1 µM was 2% in the assay with HL-60(TB) [4], 39% in the assay on OVCAR-4 and 55% in the assay with HCC 2998. The growth at 0.1 µM in the assay on HL-60(TB) [5] amounted to 96%. Moreover, the growth at 100 µM in the assay with HL-60(TB) [8] is -52%. The GI50 in the assay on HL-60(TB) [9] was determined as 0.319 µM; in the assay on SK-MEL-5 it was 0.294 µM. In addition, the LC50 in the assay on HL-60(TB) [9] is at least 100 µM; in the assay with SK-MEL-5, 39 µM. Moreover, the TGI in the assay with HL-60(TB) [9] was at least 100 µM; in the assay on SK-MEL-5, 151 µM.
